One compound from ChEMBL document CHEMBL1770084, “An inhibitor-like binding mode of a carbonic anhydrase activator within the active site of isoform II” (Bioorg Med Chem Lett, 2011) can be followed below.

Assay [1] concerns the target Carbonic anhydrase 2 (Homo sapiens) (UniProt P00918). Description: Activation of human carbonic anhydrase 2 activity at 20 uM after 24 hrs by CO2 hydration stopped-flow assay relative to control. The method in brief:
(§1)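 hCA II (10 nM) held with test compound at 20 µM (stated as 20 lM in the footnote) for 15 min to 144 h before assay. Activity then read by stopped-flow CO2 hydrase assay. Values are % of initial enzyme activity with no test compound, which is set to 100%.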

For assay [2] the target is unchanged. Description: Binding affinity to human cytosolic carbonic anhydrase 2.
Assay [3] addresses Carbonic anhydrase 9 (Homo sapiens) (UniProt Q16790). Put plainly: Activation of human transmembrane carbonic anhydrase 9 preincubated for 15 mins by CO2 hydration stopped-flow assay.
Assay [4] concerns the target Carbonic anhydrase 2 (Homo sapiens) (UniProt P00918). Description: Activation of human cytosolic carbonic anhydrase 2 preincubated for 15 mins by CO2 hydration stopped-flow assay.
For assay [5] the target is unchanged. Put plainly: Inhibition of human carbonic anhydrase 2 activity at 20 uM after 144 hrs by CO2 hydration stopped-flow assay relative to control. The method in brief: as §1
For assay [6], the target named is Carbonic anhydrase 9 (Homo sapiens) (UniProt Q16790). Description: Binding affinity to human transmembrane carbonic anhydrase 9.
Assay [7] addresses Carbonic anhydrase 1 (Homo sapiens) (UniProt P00915). Description: Binding affinity to human cytosolic carbonic anhydrase 1.
Assay [8] deals with Carbonic anhydrase 2 (Homo sapiens) (UniProt P00918). Description: Activation of human carbonic anhydrase 2 activity at 20 uM after 1 hr by CO2 hydration stopped-flow assay relative to control. In a few lines: as §1
The target is the same in assay [9]. Description: Activation of human carbonic anhydrase 2 activity at 20 uM after 36 hrs by CO2 hydration stopped-flow assay relative to control. In a few lines: as §1
The target in assay [10] is Carbonic anhydrase 14 (Homo sapiens) (UniProt Q9ULX7). Put plainly: Binding affinity to human transmembrane carbonic anhydrase 14.
Assay [11] has as its target Carbonic anhydrase 2 (Homo sapiens) (UniProt P00918). Description: Inhibition of human carbonic anhydrase 2 activity at 20 uM after 96 hrs by CO2 hydration stopped-flow assay relative to control. The method in brief: as §1
The target is the same in assay [12]. Description: Inhibition of human carbonic anhydrase 2 activity at 20 uM after 72 hrs by CO2 hydration stopped-flow assay relative to control. In a few lines: as §1
Assay [13] has the same target. Put plainly: Activation of human carbonic anhydrase 2 activity at 20 uM after 15 mins by CO2 hydration stopped-flow assay relative to control. In a few lines:
as §1

Assay [14] shares this target. Description: Activation of human carbonic anhydrase 2 activity at 20 uM after 12 hrs by CO2 hydration stopped-flow assay relative to control. In a few lines: as §1
Assay [15] has as its target Carbonic anhydrase 7 (Homo sapiens) (UniProt P43166). Description: Activation of human cytosolic carbonic anhydrase 7 preincubated for 15 mins by CO2 hydration stopped-flow assay.
For assay [16] the target is unchanged. Put plainly: Binding affinity to human cytosolic carbonic anhydrase 7.
Assay [17] deals with Carbonic anhydrase 14 (Homo sapiens) (UniProt Q9ULX7). Description: Activation of human transmembrane carbonic anhydrase 14 preincubated for 15 mins by CO2 hydration stopped-flow assay.
Assay [18] concerns the target Carbonic anhydrase 12 (Homo sapiens) (UniProt O43570). Description: Binding affinity to human transmembrane carbonic anhydrase 12.
In assay [19] the target is Carbonic anhydrase 2 (Homo sapiens) (UniProt P00918). Put plainly: Inhibition of human carbonic anhydrase 2 activity at 20 uM after 48 hrs by CO2 hydration stopped-flow assay relative to control. In a few lines:
as §1

In assay [20] the target is Carbonic anhydrase 12 (Homo sapiens) (UniProt O43570). Description: Activation of human transmembrane carbonic anhydrase 12 preincubated for 15 mins by CO2 hydration stopped-flow assay.
Assay [21] concerns the target Carbonic anhydrase 1 (Homo sapiens) (UniProt P00915). Put plainly: Activation of human cytosolic carbonic anhydrase 1 preincubated for 15 mins by CO2 hydration stopped-flow assay.

SMILES strings stand for the structures.

Carbonic anhydrase 14 (Homo sapiens), sequence (Q9ULX7 whole entry): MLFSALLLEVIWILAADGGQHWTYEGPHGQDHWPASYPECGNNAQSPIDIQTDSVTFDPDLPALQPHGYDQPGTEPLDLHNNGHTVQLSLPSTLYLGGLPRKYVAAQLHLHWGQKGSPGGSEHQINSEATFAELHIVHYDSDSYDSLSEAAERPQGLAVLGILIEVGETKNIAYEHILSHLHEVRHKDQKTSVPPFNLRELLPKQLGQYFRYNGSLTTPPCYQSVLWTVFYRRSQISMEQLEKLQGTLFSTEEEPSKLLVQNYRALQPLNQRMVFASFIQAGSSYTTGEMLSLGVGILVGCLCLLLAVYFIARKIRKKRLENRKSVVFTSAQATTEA
Carbonic anhydrase 1 (Homo sapiens), sequence (P00915 2-261 limits assumed): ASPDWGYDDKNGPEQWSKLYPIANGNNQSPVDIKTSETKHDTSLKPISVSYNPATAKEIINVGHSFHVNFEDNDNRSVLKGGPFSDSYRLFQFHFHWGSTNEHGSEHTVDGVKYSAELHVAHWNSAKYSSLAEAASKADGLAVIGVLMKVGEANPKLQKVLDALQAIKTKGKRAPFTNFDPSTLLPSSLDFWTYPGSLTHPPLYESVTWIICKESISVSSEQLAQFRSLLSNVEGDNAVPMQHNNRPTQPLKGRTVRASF
Carbonic anhydrase 12 (Homo sapiens), sequence (O43570 whole entry): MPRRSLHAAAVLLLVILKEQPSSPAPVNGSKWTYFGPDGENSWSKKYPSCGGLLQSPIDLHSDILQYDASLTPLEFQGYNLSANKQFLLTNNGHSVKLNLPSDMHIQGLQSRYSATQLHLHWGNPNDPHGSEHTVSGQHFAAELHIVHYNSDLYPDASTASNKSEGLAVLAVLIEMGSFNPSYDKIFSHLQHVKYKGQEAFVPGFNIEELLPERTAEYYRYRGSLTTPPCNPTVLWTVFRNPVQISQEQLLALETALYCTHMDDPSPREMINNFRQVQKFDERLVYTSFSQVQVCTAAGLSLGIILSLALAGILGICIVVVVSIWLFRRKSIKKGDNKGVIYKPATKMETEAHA
Carbonic anhydrase 7 (Homo sapiens), sequence (P43166 whole entry): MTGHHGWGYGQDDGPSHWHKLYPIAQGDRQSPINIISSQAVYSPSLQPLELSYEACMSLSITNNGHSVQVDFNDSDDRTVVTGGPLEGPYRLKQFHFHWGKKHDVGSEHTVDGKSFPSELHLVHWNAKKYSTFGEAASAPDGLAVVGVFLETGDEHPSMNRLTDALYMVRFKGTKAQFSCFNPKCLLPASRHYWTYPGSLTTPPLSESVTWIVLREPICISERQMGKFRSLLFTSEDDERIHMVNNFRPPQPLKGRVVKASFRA

What is called inhibition is how much of the control response was suppressed. Turning to `Cc1cc(C)[n+](CCc2c[nH]cn2)c(C)c1`, the Activity in assay [1] was found to be 149%; in assay [2] it was 3.15 µM; in [6], 0.08 µM; in assay [7] it was 3.15 µM; in assay [8], 153%; in assay [9], 147%. The Activity in [10] worked out at 0.08 µM; in [13] it was 156%; in assay [14] it was 154%; in assay [16], 3.15 µM; in assay [18], 0.08 µM. Also, the Ka was 0.76 µM in assay [3]; 18 µM in assay [4]; 7.71 µM in assay [15]; 0.08 µM in assay [17]; 0.96 µM in [20]; 3.15 µM in assay [21]. Besides, the inhibition in [5] amounted to 3%; in assay [11], 5%; in assay [12], 14%; in [19], 65%.
